# Published values collected from several papers.
# Protocols differ between the studies behind these lines.
# ADRA2B: Alpha-2B adrenergic receptor (ADRA2B, Homo sapiens, UniProt P18089)
# Prostate-specific antigen: Prostate-specific antigen (Homo sapiens, UniProt P07288)
# TMEM97: Sigma intracellular receptor 2 (TMEM97, Homo sapiens, UniProt Q5BJF2)
# ADRA1D: Alpha-1D adrenergic receptor (ADRA1D, Homo sapiens, UniProt P25100)
# CASP7: Caspase-7 (CASP7, Homo sapiens, UniProt P55210)
# SIGMAR1: Sigma non-opioid intracellular receptor 1 (SIGMAR1, Cavia porcellus, UniProt Q60492)
# lecB: Fucose-binding lectin PA-IIL (lecB, Pseudomonas aeruginosa, UniProt Q9HYN5)
SMILES,target,observed,action,method,pH,setting,Ki [nM]
Nc1ccnc2ccccc12,ADRA2B,ligand displacement,,radioligand,,cell membranes,53800
CCCC[C@H](NC(=O)[C@H](CCC(N)=O)NC(=O)[C@H](CO)NC(=O)[C@H](CO)NC(=O)CCCCCN)C(=O)N[C@@H](CC(C)C)B(O)O,Prostate-specific antigen,enzyme activity,inhibitor,fluorescence,pH 7.8,,43.1
O=C(CCCCC1SC[C@@H]2NC(=O)N[C@H]12)NCCCN(CCCN1CCN(C2CCCCC2)CC1)CC(=O)Nc1ccc(C(=O)c2ccccc2)cc1 (stereo in doubt),TMEM97,ligand displacement,,radioligand,,cell membranes,87
O=C1c2ccccc2CCCN1CCCCN1CCN(c2ccccn2)CC1,ADRA1D,ligand displacement,,radioligand,,,980
CCCC[C@H](NC(=O)[C@H](CCC(N)=O)NC(=O)[C@H](CO)NC(=O)[C@H](Cc1ccccc1)NC(=O)CCCCCN)C(=O)N[C@@H](Cc1ccccc1)B(O)O,Prostate-specific antigen,enzyme activity,inhibitor,fluorescence,pH 7.8,,61.5
O=c1c(O)c(-c2ccc(O)c(O)c2)oc2cc(O)cc(O)c12,CASP7,enzyme activity,inhibitor,fluorescence,,,> 300000
O=C(NCCN1CCCCC1)c1cc(Br)ccc1O,SIGMAR1,ligand displacement,,radioligand,,cell membranes,> 10000
CN(Cc1ccc(NC(=O)C2=Cc3cc(-c4ccc(OCCCF)cc4)ccc3CCC2)cc1)C1CCOCC1,ADRA2B,ligand displacement,,radioligand,,,1200
CCCn1nc(C(=O)N2CCCCC2)c2c1CCC(Nc1ccc(N3CCCCC3)cc1)C2 (stereo not shown),TMEM97,ligand displacement,,radioligand,,,787
CCCC[C@H](NC(=O)[C@H](CCC(N)=O)NC(=O)[C@H](CO)NC(=O)CCCCCN)C(=O)N[C@@H](CCCBr)B(O)O,Prostate-specific antigen,enzyme activity,inhibitor,fluorescence,pH 7.8,,302
O=C(NCCN1CCCCC1)c1cc(Br)ccc1OCCCF,SIGMAR1,ligand displacement,,radioligand,,cell membranes,52.9
C[C@@H]1O[C@H](CNS(=O)(=O)c2ccc(CCn3cc(CN4CCN(c5cc6c(cc5F)c(=O)c(C(=O)O)cn6C5CC5)CC4)nn3)s2)[C@@H](O)[C@H](O)[C@@H]1O,lecB,ligand displacement,,FP,,,820
CCCNc1nc2ccccc2n1Cc1ccc(Cl)cc1,ADRA2B,ligand displacement,,radioligand,,,677
Cc1cc(Oc2nccc3ccsc23)ccc1-c1c(C)c(=O)[nH]c(=O)n1C,"Muscarinic acetylcholine receptor M3 (CHRM3, Homo sapiens, UniProt P20309)",ligand displacement,,radioligand,,,4600
C#CCNCCCN1CCN(CCCNC(=O)c2ccc(C(=O)c3ccc([N+](=O)[O-])cc3)cc2)CC1,TMEM97,ligand displacement,,radioligand,,cell membranes,60.1
COc1ccc2c(c1)C(=O)N(CCN1CCN(c3ccccc3OC)CC1)C2,ADRA1D,ligand displacement,,radioligand,,,12.4
CCCC[C@H](NC(=O)[C@H](CCCCN)NC(=O)[C@H](CO)NC(=O)[C@H](CO)NC(=O)OCc1ccccc1)C(=O)N[C@@H](Cc1ccccc1)B(O)O,Prostate-specific antigen,enzyme activity,inhibitor,fluorescence,pH 7.8,,165
C[C@@H]1O[C@H](CNS(=O)(=O)c2ccc(CCn3cc(CCN4CCN(c5cc6c(cc5F)c(=O)c(C(=O)O)cn6C5CC5)CC4)nn3)s2)[C@@H](O)[C@H](O)[C@@H]1O,lecB,ligand displacement,,FP,,,890
CCCCN1CCC(COC(=O)c2ccc(N)c(OCF)c2)CC1,ADRA1D,cell-free assay,,radioligand,,,> 10000
OCCCN1CC[C@@H]2C[C@H]1c1cc(-c3ccc(C(F)(F)F)cc3)ccc12,TMEM97,ligand displacement,,radioligand,,,17
O=C(CN(CCCCI)CCCN1CCN(C2CCCCC2)CC1)Nc1ccc(C(=O)c2ccccc2)cc1,TMEM97,ligand displacement,,radioligand,,cell membranes,45
CNC(=O)[C@@]12C[C@@H]1[C@@H](n1cnc3c(NC)nc(C#Cc4ccccc4)nc31)[C@H](O)[C@@H]2O,SIGMAR1,ligand displacement,,radioligand,,,7110
CCCC[C@H](NC(=O)[C@H](CCC(N)=O)NC(=O)[C@H](CO)NC(=O)[C@H](Cc1ccccc1)NC(=O)CCCCCN)C(=O)N[C@@H](CCCBr)B1O[C@@H]2C[C@@H]3C[C@@H](C3(C)C)[C@]2(C)O1,Prostate-specific antigen,enzyme activity,inhibitor,fluorescence,pH 7.8,,73.3
O=c1c(O)c(-c2ccc(O)cc2)oc2cc(O)cc(O)c12,CASP7,enzyme activity,inhibitor,fluorescence,,,> 300000
O=C(c1ccc(CNCCCN2CCN(c3ccc(F)cc3)CC2)cc1)c1ccc([N+](=O)[O-])cc1,TMEM97,ligand displacement,,radioligand,,cell membranes,34
CN(Cc1ccc(NC(=O)C2=Cc3cc(-c4ccc(OCCCCCF)cc4)ccc3CCC2)cc1)C1CCOCC1,ADRA2B,ligand displacement,,radioligand,,,6810
CCCn1nc(C(=O)N2CCCCC2)c2c1CCC(Nc1ccc(Oc3ccccc3)cc1)C2 (stereo not shown),TMEM97,ligand displacement,,radioligand,,,310
CCCC[C@H](NC(=O)[C@H](CCC(N)=O)NC(=O)[C@H](CO)NC(=O)[C@H](C)NC(=O)CCCCCN)C(=O)N[C@@H](Cc1ccccc1)B(O)O,Prostate-specific antigen,enzyme activity,inhibitor,fluorescence,pH 7.8,,310
CNc1nc(C#Cc2ccc(Cl)s2)nc2c1ncn2[C@H]1[C@H](O)[C@H](O)[C@]2(C(=O)OC)C[C@H]12,SIGMAR1,ligand displacement,,radioligand,,,8730
COc1cc2c(cc1OC)CN(CCCNC(=O)c1ccc(C(=O)c3ccc([N+](=O)[O-])cc3)cc1)CC2,TMEM97,ligand displacement,,radioligand,,cell membranes,1200
CCCC[C@H](NC(=O)[C@H](CCC(N)=O)NC(=O)[C@H](CO)NC(=O)[C@H](C)NC(=O)CCCCCN)C(=O)N[C@@H](CCCBr)B(O)O,Prostate-specific antigen,enzyme activity,inhibitor,fluorescence,pH 7.8,,52.1
